Laboratory results: ChEMBL document CHEMBL2331108, “Synthesis and biological evaluation of a new series of hexahydro-2H-pyrano[3,2-c]quinolines as novel selective σ1 receptor ligands” (J Med Chem, 2013)

Legend:
[1] = Displacement of [3H]-Di-o-tolyguanidine from guinea pig sigma2 receptor after 120 mins by liquid scintillation counting analysis; set-up: species or system Cavia porcellus
Liver = test: Intrinsic clearance in mouse liver microsomes assessed per milligram of protein; format: ADME, Microsome
Mus musculus [2] = test: Antinociceptive activity in CD1 mouse assessed as inhibition of formalin-induced pain at 80 mg/kg, ip administered 15 mins before formalin-challenge measured after 15 to 30 mins; format: functional; settings: route intraperitoneal
Procedure, shortened: (§1)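 Male CD1 mice, 6–8 weeks old (n = 8–12 per group), were dosed ip at 10 mL/kg in 0.5% HPMC vehicle. 15 min later, 20 μL of 2.5% formalin (0.92% formaldehyde) was injected into the right hind paw, midplantar. Licking/biting time was scored 0–5 min (phase I) and 15–30 min (phase II).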

[3] = biological target: 5-hydroxytryptamine receptor 2B (Homo sapiens, UniProt P41595); test: Binding affinity to human 5-HT2B receptor
Mus musculus [4] = test: Antinociceptive activity in CD1 mouse assessed as inhibition of capsaicin-induced mechanical hypersensitivity at 80 mg/kg, po administered 30 mins before capsaicin-challenge measured after 15 mins; format: functional
Cytochrome P450 1A2 = biological target: T1, Cytochrome P450 1A2 (Homo sapiens, UniProt P05177); test: Inhibition of human recombinant CYP1A2; format: ADME
T1 sequence (P05177 whole entry): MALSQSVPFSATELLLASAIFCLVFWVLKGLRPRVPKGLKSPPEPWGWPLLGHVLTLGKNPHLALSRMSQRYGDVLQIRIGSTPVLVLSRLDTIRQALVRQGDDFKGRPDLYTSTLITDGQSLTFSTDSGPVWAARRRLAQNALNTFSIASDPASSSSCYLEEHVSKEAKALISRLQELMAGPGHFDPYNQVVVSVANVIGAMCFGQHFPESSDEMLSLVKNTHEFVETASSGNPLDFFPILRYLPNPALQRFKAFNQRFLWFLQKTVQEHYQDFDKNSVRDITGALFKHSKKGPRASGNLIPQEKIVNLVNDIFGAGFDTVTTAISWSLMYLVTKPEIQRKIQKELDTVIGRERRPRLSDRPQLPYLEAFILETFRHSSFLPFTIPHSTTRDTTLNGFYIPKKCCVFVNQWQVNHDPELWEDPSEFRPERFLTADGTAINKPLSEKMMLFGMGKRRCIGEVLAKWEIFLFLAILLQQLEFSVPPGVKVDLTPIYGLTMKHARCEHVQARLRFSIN

[5] = Dissociation constant, pKa of the compound; format: physicochemical
Procedure, shortened: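 pKa measured experimentally by pH-metric titration on an automated GlpKa instrument.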

HepG2 [6] = test: Cytotoxicity against human HepG2 cells up to 100 uM by neutral red uptake assay; format: cell-based
Liver microsomes [7] = test: Intrinsic clearance in rat liver microsomes assessed per milligram of protein; format: ADME, Microsome
[8] = biological target: Voltage-gated inwardly rectifying potassium channel KCNH2 (Homo sapiens, UniProt Q12809); test: Binding affinity to human ERG channel by patch clamp assay
Cytochrome P450 3A4 = Cytochrome P450 3A4 (Homo sapiens, UniProt P08684); test: Inhibition of human recombinant CYP3A4; format: ADME
HepG2 [9] = test: Cytotoxicity against human HepG2 cells up to 100 uM by MTT assay; format: cell-based
[10] = biological target: Sigma non-opioid intracellular receptor 1 (Homo sapiens, UniProt Q99720); test: Displacement of [3H]-(+)-pentazocine from human sigma1 receptor transfected in HEK293 cells after 120 mins by liquid scintillation counting analysis; format: cell-based
Liver microsomes [11] = test: Intrinsic clearance in human liver microsomes assessed per milligram of protein; format: ADME, Microsome
Mus musculus [12] = test: Antinociceptive activity in CD1 mouse assessed as inhibition of formalin-induced pain at 40 mg/kg, ip administered 15 mins before formalin-challenge measured after 15 to 30 mins; format: functional; settings: route intraperitoneal; procedure, shortened: as §1
Cytochrome P450 2D6 = Cytochrome P450 2D6 (Homo sapiens, UniProt P10635); test: Inhibition of human recombinant CYP2D6; format: ADME
Cytochrome P450 2C19 = Cytochrome P450 2C19 (Homo sapiens, UniProt P33261); test: Inhibition of human recombinant CYP2C19; format: ADME
Cytochrome P450 2C9 = Cytochrome P450 2C9 (Homo sapiens, UniProt P11712); test: Inhibition of human recombinant CYP2C9; format: ADME
Salmonella typhimurium = test: Genotoxicity in Salmonella typhimurium by Ames test; format: toxicity, organism-based; settings: salmonella enterica subsp. enterica serovar typhimurium
[13] = Kinetic solubility of the compound; format: physicochemical; settings: read-out: Kinetic_solubility
Procedure, shortened: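 Kinetic solubility: compound solution at 1% DMSO in phosphate buffer, pH 7.4, quantified by HPLC.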

Mus musculus [14] = test: Antinociceptive activity in ip dosed CD1 mouse assessed as inhibition of formalin-induced pain administered 15 mins before formalin-challenge measured after 15 to 30 mins; format: functional, organism-based; procedure, shortened: as §1

Sigma non-opioid intracellular receptor 1, sequence (Q99720 whole entry): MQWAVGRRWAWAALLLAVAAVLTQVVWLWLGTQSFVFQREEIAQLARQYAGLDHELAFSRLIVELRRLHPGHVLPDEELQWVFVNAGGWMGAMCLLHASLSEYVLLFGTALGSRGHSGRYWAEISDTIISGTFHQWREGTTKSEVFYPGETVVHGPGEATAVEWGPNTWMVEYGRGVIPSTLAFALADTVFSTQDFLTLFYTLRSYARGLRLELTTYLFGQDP
Cytochrome P450 2C19, sequence (P33261 whole entry): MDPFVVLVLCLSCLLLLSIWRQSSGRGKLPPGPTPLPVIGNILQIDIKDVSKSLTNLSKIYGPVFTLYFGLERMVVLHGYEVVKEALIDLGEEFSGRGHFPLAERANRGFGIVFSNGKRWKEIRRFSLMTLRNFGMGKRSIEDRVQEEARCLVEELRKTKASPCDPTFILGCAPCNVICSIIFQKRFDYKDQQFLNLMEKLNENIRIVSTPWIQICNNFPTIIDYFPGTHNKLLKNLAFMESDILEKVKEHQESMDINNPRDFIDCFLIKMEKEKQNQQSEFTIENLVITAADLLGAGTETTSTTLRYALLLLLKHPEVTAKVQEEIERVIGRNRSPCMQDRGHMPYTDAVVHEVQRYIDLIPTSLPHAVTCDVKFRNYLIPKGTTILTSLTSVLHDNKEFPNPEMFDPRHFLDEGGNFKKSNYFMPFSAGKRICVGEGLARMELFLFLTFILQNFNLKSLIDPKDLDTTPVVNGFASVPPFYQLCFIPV
Cytochrome P450 2D6, sequence (P10635 whole entry): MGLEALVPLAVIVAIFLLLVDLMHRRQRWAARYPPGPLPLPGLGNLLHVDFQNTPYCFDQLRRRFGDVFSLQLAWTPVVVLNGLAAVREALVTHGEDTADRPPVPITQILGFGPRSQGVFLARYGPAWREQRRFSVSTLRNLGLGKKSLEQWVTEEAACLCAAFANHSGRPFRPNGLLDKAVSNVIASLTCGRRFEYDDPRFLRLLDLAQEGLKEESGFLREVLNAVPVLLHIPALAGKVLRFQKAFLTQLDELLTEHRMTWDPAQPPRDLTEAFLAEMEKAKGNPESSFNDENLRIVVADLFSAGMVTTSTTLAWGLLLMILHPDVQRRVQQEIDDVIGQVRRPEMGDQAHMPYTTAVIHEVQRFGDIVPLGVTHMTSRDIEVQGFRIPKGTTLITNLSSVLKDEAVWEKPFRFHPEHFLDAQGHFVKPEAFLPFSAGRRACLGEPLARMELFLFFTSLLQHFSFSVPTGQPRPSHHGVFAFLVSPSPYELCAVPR
5-hydroxytryptamine receptor 2B, sequence (P41595 whole entry): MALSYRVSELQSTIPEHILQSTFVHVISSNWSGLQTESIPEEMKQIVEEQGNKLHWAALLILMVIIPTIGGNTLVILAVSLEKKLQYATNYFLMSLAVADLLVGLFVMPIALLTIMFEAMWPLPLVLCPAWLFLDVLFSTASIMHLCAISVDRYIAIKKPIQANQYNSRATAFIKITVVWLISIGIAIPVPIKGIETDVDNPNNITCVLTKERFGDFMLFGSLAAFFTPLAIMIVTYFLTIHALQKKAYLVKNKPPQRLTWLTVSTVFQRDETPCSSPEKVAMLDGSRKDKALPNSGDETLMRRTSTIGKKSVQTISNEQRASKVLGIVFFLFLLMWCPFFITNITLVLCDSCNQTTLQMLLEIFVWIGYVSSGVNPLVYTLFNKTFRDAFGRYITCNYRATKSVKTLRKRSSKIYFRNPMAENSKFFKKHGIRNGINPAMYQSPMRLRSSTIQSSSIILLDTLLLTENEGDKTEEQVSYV
Cytochrome P450 3A4, sequence (P08684 whole entry): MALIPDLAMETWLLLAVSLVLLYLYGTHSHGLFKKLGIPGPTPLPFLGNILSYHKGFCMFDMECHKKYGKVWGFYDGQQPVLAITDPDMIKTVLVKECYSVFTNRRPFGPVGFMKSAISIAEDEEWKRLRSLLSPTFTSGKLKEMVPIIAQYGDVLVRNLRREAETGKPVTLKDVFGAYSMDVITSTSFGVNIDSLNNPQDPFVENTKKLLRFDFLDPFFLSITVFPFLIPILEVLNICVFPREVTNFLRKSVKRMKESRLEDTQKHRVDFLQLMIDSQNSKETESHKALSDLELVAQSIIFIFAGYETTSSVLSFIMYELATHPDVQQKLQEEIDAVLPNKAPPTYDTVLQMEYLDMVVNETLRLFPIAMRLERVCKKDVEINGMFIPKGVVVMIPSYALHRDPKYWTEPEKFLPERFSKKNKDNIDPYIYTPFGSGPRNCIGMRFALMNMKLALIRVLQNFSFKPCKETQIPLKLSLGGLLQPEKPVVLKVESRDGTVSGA
Cytochrome P450 2C9, sequence (P11712 whole entry): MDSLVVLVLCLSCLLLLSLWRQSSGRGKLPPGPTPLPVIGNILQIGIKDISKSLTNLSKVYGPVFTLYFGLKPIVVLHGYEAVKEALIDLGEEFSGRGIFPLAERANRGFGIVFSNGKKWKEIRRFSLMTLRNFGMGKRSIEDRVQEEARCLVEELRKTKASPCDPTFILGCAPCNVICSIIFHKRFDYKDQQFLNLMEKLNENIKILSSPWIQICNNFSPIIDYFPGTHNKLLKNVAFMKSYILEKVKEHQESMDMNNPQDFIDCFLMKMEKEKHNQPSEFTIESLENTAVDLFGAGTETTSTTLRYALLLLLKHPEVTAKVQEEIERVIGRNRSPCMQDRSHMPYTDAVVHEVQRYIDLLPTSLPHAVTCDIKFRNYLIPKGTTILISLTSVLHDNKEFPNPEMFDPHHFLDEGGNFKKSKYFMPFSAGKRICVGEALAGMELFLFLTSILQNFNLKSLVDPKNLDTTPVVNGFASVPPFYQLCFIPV
Voltage-gated inwardly rectifying potassium channel KCNH2, sequence (Q12809 whole entry): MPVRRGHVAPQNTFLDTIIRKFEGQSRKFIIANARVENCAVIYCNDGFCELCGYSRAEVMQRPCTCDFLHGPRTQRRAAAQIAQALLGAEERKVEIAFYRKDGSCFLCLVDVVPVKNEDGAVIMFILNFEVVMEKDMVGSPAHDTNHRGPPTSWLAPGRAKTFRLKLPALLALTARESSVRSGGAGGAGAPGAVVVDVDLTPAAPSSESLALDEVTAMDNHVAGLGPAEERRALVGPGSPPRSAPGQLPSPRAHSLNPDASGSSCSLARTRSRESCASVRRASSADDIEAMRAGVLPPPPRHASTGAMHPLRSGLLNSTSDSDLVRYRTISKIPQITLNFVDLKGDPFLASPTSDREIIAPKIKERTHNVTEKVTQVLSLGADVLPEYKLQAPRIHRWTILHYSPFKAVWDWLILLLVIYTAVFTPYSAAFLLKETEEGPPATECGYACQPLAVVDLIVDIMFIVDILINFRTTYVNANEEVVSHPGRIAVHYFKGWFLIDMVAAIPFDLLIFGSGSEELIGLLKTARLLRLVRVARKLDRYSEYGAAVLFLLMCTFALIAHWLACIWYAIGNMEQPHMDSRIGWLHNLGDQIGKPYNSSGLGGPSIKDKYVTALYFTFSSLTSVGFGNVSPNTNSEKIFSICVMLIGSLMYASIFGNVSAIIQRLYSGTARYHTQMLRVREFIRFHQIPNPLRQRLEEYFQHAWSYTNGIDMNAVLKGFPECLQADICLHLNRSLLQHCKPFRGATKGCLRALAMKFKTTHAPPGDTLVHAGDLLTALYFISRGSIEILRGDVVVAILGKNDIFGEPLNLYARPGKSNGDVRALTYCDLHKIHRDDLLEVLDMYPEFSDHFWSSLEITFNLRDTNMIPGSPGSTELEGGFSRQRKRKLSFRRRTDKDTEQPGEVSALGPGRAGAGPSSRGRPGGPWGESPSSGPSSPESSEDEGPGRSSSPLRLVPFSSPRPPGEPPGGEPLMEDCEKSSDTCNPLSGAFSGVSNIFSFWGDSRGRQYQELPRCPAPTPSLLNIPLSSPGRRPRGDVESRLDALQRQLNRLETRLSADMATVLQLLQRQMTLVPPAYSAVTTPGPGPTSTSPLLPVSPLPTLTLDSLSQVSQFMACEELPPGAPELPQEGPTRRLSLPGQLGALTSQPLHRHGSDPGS

Row | Compound | Ki [1] [µM] | Ki [10] [µM] | also measured
1 | Cc1cc(OCCN2CCOCC2)nn1-c1ccc2ccccc2c1 | 1 | – | –
2 | CC(C)CCOc1ccc2c(c1)[C@H]1OCCC[C@H]1[C@@H](C1CCOCC1)N2 [listing 1 of 2 here] | 1 | 0.03 | CLH (Liver): 15.1 µL/min; inhibition in vivo at 80 mg/kg (Mus musculus [2]): 81%; Ki [3]: 5.3 µM; inhibition in vivo at 80 mg/kg (Mus musculus [4]): 63%; IC50 (Cytochrome P450 1A2): > 5 µM; pKa [5]: 3.8; Activity (HepG2 [6]): Non-toxic; CLH (Liver microsomes [7]): 21.7 µL/min; IC50 [8]: > 10 µM; IC50 (Cytochrome P450 3A4): > 5 µM; Activity (HepG2 [9]): Non-toxic; CLH (Liver microsomes [11]): 5 µL/min; inhibition in vivo at 40 mg/kg (Mus musculus [12]): 40%; IC50 (Cytochrome P450 2D6): > 5 µM; IC50 (Cytochrome P450 2C19): > 5 µM; IC50 (Cytochrome P450 2C9): > 5 µM; Activity (Salmonella typhimurium): Non-toxic
3 | CCCCCc1ccc2c(c1)[C@H]1OCCC[C@H]1[C@@H](C1CCCCC1)N2 | 1 | 0.019 | solubility kinetic [13]: < 1 µM
4 | CCCCCc1ccc2c(c1)[C@@H]1OCCC[C@@H]1[C@H](C1CCCCC1)N2 | 1 | > 1 | –
5 | CC(C)CCOc1ccc2c(c1)[C@H]1OCCC[C@H]1[C@@H](C1CCCCC1)N2 | 1 | 0.014 | solubility kinetic [13]: < 1 µM
6 | CC(C)CCOc1ccc2c(c1)[C@@H]1OCCC[C@@H]1[C@H](C1CCCCC1)N2 | 1 | > 1 | –
7 | CC(C)CCOc1ccc2c(c1)[C@@H]1OCCC[C@@H]1[C@H](C1CCOCC1)N2 | 1 | > 1 | –
8 | CC(C)CCOc1ccc2c(c1)[C@H]1OCCC[C@H]1[C@@H](C1CCOCC1)N2 [listing 2 of 2 here] | – | – | inhibition (Mus musculus [14]): Dose-dependent effect
9 | CCCCOc1ccc2c(c1)[C@H]1OCC[C@H]1[C@@H](C1CCCCC1)N2 (racemic) | 1 | > 1 | –
10 | CC(C)CCOc1ccc2c(c1)[C@H]1OCC[C@H]1[C@@H](C1CCCCC1)N2 (racemic) | 1 | 0.108 | –
11 | CCCCCc1ccc2c(c1)[C@H]1OCCC[C@H]1[C@@H](C(CC)CC)N2 (racemic) | 1 | 0.41 | –
12 | CCCCCc1ccc2c(c1)[C@H]1OCCC[C@H]1[C@@H](C1CCOCC1)N2 (racemic) | 1 | 0.067 | –
13 | CCCCOc1ccc2c(c1)[C@H]1OCCC[C@H]1[C@@H](C1CC1)N2 (racemic) | 1 | > 1 | –
14 | CCCCOc1ccc2c(c1)[C@H]1OCCC[C@H]1[C@@H](c1ccccc1)N2 (racemic) | 1 | > 1 | –
15 | CC(C)CCOc1ccc2c(c1)[C@H]1OCCC[C@H]1[C@@H](C1CCCC1)N2 (racemic) | 1 | 0.124 | –
16 | CC(C)CCOc1ccc2c(c1)[C@H]1OCCC[C@H]1[C@@H](C1CCOCC1)N2 (racemic) | – | 0.084 | –
17 | CC(C)CCOc1ccc2c(c1)[C@H]1OCCC[C@H]1[C@@H](C1CCNCC1)N2 (racemic) | 1 | 0.536 | –
18 | CCN1CCC([C@H]2Nc3ccc(OCCC(C)C)cc3[C@H]3OCCC[C@H]32)CC1 (racemic) | 1 | 0.317 | –
19 | CC(C)CCOc1ccc2c(c1)[C@H]1OCCC[C@H]1[C@@H](C1CCN(Cc3ccccc3)CC1)N2 (racemic) | 1 | 0.015 | solubility kinetic [13]: < 1 µM
20 | CCCCCc1ccc2c(c1)[C@H]1OCCC[C@H]1[C@@H](C1CCCCC1)N2 (racemic) | – | 0.043 | –

Row | Compound | Ki [1] [µM] | Ki [10] [µM] | also measured
21 | CC(C)CCOc1ccc2c(c1)[C@H]1OCCC[C@H]1[C@@H](C1CCCCC1)N2 (racemic) | – | 0.052 | –
22 | Clc1cccc(Oc2ccc3c(c2)[C@H]2OCCC[C@H]2[C@@H](C2CCCCC2)N3)c1 (racemic) | 1 | 0.377 | –
23 | Clc1cccc(Oc2ccc3c(c2)[C@H]2OCCC[C@H]2[C@H](C2CCCCC2)N3)c1 (racemic) | 1 | > 1 | –
24 | Clc1ccccc1Oc1ccc2c(c1)[C@H]1OCCC[C@H]1[C@@H](C1CCCCC1)N2 (racemic) | 1 | > 1 | –
25 | Clc1ccc(Oc2ccc3c(c2)[C@H]2OCCC[C@H]2[C@@H](C2CCCCC2)N3)cc1Cl (racemic) | 1 | 0.079 | –
26 | c1ccc(Oc2ccc3c(c2)[C@H]2OCCC[C@H]2[C@@H](C2CCCCC2)N3)cc1 (racemic) | 1 | > 1 | –
27 | c1ccc2c(c1)N[C@H](C1CCCCC1)[C@@H]1CCCO[C@H]21 (racemic) | 1 | > 1 | –
28 | CCCCc1ccc2c(c1)[C@H]1OCCC[C@H]1[C@@H](C1CCCCC1)N2 (racemic) | 1 | > 1 | –
29 | CCCCOc1ccc2c(c1)[C@H]1OCCC[C@H]1[C@@H](C1CCCCC1)N2 (racemic) | 1 | 0.178 | –
30 | Fc1ccc(COc2ccc3c(c2)[C@H]2OCCC[C@H]2[C@@H](C2CCCCC2)N3)cc1 (racemic) | 1 | > 1 | –
31 | c1cc2c(cc1C1CCCCC1)[C@H]1OCCC[C@H]1[C@@H](C1CCCCC1)N2 (racemic) | 1 | > 1 | –
32 | c1ccc(-c2ccc3c(c2)[C@H]2OCCC[C@H]2[C@@H](C2CCCCC2)N3)cc1 (racemic) | 1 | > 1 | –
33 | CCCNS(=O)(=O)c1ccc2c(c1)[C@H]1OCCC[C@H]1[C@@H](C1CCCCC1)N2 (racemic) | 1 | > 1 | –
34 | O=C(Nc1ccc2c(c1)[C@H]1OCCC[C@H]1[C@@H](C1CCCCC1)N2)c1ccccc1 (racemic) | 1 | > 1 | –
35 | Clc1ccc(Oc2ccc3c(c2)[C@H]2OCC[C@H]2[C@@H](C2CCCCC2)N3)cc1 (racemic) | 1 | 0.302 | –
36 | CCCCCc1ccc2c(c1)[C@H]1OCC[C@H]1[C@@H](C1CCCCC1)N2 (racemic) | 1 | 0.245 | –
37 | Clc1ccc(Oc2ccc3c(c2)[C@H]2OCCC[C@H]2[C@@H](C2CCCCC2)N3)cc1 (racemic) | > 1 | 0.194 | solubility kinetic [13]: < 0.4 µM
38 | Clc1ccc(Oc2ccc3c(c2)[C@H]2OCCC[C@H]2[C@H](C2CCCCC2)N3)cc1 (racemic) | 1 | > 1 | –
39 | O=C(CCCN1CCC(O)(c2ccc(Cl)cc2)CC1)c1ccc(F)cc1 [HALOPERIDOL] | 1 | – | –
